ChEMBL document CHEMBL3804819, “2-(Quinolin-4-yloxy)acetamides Are Active against Drug-Susceptible and Drug-Resistant Mycobacterium tuberculosis Strains” (ACS Med Chem Lett, 2016)
Converted amounts (≈) assume the structure as drawn. The source made the active and inactive calls. No cut-off for these calls is given here.

Columns and labels:
[1] = tested on: Mycobacterium tuberculosis; test: Antibacterial activity against Mycobacterium tuberculosis H37Rv assessed as reduction in bacterial growth after 7 days by resazurin assay; type: functional; conditions: for MIC: 168 h
[2] = tested on: Mycobacterium tuberculosis; test: Antibacterial activity against Mycobacterium tuberculosis H37Rv infected in mouse RAW 264.7 cells assessed reduction in bacterial count per well at 5 uM after 3 days (reference value: 2.5 +/- 0.15 log10CFU); type: functional
Vero = test: Cytotoxicity against African green monkey Vero cells assessed as reduction in cell viability at 20 uM after 72 hrs by MTT assay; type: cell-based; conditions: chlorocebus sabaeus
HaCaT = test: Cytotoxicity against human HaCaT cells assessed as reduction in cell viability at 20 uM after 72 hrs by MTT assay; type: cell-based
Escherichia coli = test: Antibacterial activity against Escherichia coli ATCC 25922 at 20 uM; type: functional, organism-based
Staphylococcus aureus = test: Antibacterial activity against Staphylococcus aureus ATCC 25923 at 20 uM; type: functional, organism-based
Pseudomonas aeruginosa = test: Antibacterial activity against Pseudomonas aeruginosa ATCC 27853 at 20 uM; type: functional, organism-based
Acinetobacter baumannii = test: Antibacterial activity against Acinetobacter baumannii ATCC BAA 747 at 20 uM; type: functional, organism-based
RAW264.7 = test: Cytotoxicity against mouse RAW264.7 cells assessed as decrease in cell viability at 5 uM after 72 hrs by MTT assay; type: cell-based; conditions: raw264.7, 72 h
[3] = Thermodynamic solubility of the compound at pH 1.5 after 24 hrs by HPLC analysis; type: physicochemical; conditions: buffer, read-out: Therm_solubility
Liver = test: Metabolic stability in human liver S9 fraction at 2 uM measured up to 30 mins by HPLC/MS/MS analysis; type: ADME, subcellular; conditions: s9, 0.5 h
Danio rerio [4] = species: Danio rerio; test: Toxicity in zebrafish embryo assessed as reduction in heart rate at 1 uM measured at 72 hrs post fertilization by stereo microscopic analysis; type: organism-based; conditions: in vivo
[5] = Thermodynamic solubility of the compound at pH 7.4 after 24 hrs by HPLC analysis; type: physicochemical; conditions: buffer, read-out: Therm_solubility
[6] = Inhibition CYP450 in human liver microsomes by HPLC/MS/MS analysis in presence of NADPH; type: ADME
Danio rerio [7] = species: Danio rerio; test: Toxicity in zebrafish embryo assessed as reduction in heart rate at 5 uM measured at 72 hrs post fertilization by stereo microscopic analysis; type: organism-based; conditions: in vivo
Danio rerio [8] = species: Danio rerio; test: Toxicity in zebrafish embryo assessed as reduction in heart rate at 20 uM measured at 72 hrs post fertilization by stereo microscopic analysis; type: organism-based; conditions: in vivo
[9] = tested on: Mycobacterium tuberculosis; test: Antibacterial activity against Mycobacterium tuberculosis H37Rv ATCC 25618 assessed as reduction in bacterial growth after 6 days by resazurin assay; type: functional; conditions: H37Rv ATCC 25618, 144 h
[10] = tested on: Mycobacterium tuberculosis; test: Potency index, ratio of isoniazid MIC to compound MIC for Mycobacterium tuberculosis H37Rv; type: functional
Danio rerio [11] = species: Danio rerio; test: Toxicity in zebrafish embryo assessed as reduction in embryo viability at 20 uM measured at 72 hrs post fertilization; type: organism-based; conditions: in vivo
How it was run: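 Zebrafish embryos exposed to 20 μM for 72 h; embryo survival scored.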

[12] = Selectivity index, ratio of cytotoxic activity for African green monkey Vero cells to MIC for Mycobacterium tuberculosis H37Rv; type: toxicity, cell-based; conditions: read-out: Selectivity Index
[13] = Selectivity index, ratio of cytotoxic activity for human HaCaT cells to MIC for Mycobacterium tuberculosis H37Rv; type: toxicity, cell-based; conditions: read-out: Selectivity Index
[14] = Selectivity index, ratio of cardiac toxicity for zebrafish embryo to MIC for Mycobacterium tuberculosis H37Rv; conditions: read-out: Selectivity Index

Structure (SMILES) | MIC [1] [µM] | Activity [2] [log10CFU] | Activity (Vero) | Activity (HaCaT) | Activity (Escherichia coli) | Activity (Staphylococcus aureus) | Activity (Pseudomonas aeruginosa) | Activity (Acinetobacter baumannii) | Activity (RAW264.7) | further results
COc1ccc2nc(C)cc(OCC(=O)Nc3ccccc3Cl)c2c1 | 0.44 (≈ 0.157 µg/mL) | 1.75 | Non-toxic | Non-toxic | inactive | inactive | inactive | inactive | Non-toxic | –
COc1ccc(NC(=O)COc2cc(C)nc3ccc(OC)cc23)c(OC)c1 | 0.15 (≈ 0.0574 µg/mL) | 1.61 | Non-toxic | Non-toxic | inactive | inactive | inactive | inactive | Non-toxic | solubility thermodynamic at 24 h [3]: 30 µM (≈ 11.5 µg/mL); Stability (Liver): Stable; Activity (Danio rerio [4]): Non-toxic; solubility thermodynamic at 24 h [5]: < 4.4 µM; IC50 [6]: < 10 µM; Activity (Danio rerio [7]): Non-toxic; Activity (Danio rerio [8]): Toxic
COc1ccc2nc(C)cc(O)c2c1 | – | – | – | – | – | – | – | – | – | Activity [1]: inactive
COc1ccc2nc(C)cc(OCC(=O)Nc3ccc(C(F)(F)F)cc3)c2c1 | 0.8 (≈ 0.312 µg/mL) | 1.89 | Non-toxic | Non-toxic | inactive | inactive | inactive | inactive | Non-toxic | –
COc1ccc2nc(C)cc(OCC(=O)Nc3cccc(Cl)c3)c2c1 | 0.44 (≈ 0.157 µg/mL) | 2.12 | Non-toxic | Non-toxic | inactive | inactive | inactive | inactive | Non-toxic | –
COc1ccc2nc(C)cc(OCC(=O)Nc3ccc(Br)cc3)c2c1 | 0.1 (≈ 0.0401 µg/mL) | 1.87 | Non-toxic | Non-toxic | inactive | inactive | inactive | inactive | Non-toxic | solubility thermodynamic at 24 h [3]: 30 µM (≈ 12 µg/mL); Stability (Liver): Stable; Activity (Danio rerio [4]): Non-toxic; solubility thermodynamic at 24 h [5]: < 4.4 µM; IC50 [6]: < 10 µM; Activity (Danio rerio [7]): Non-toxic; Activity (Danio rerio [8]): Toxic
COc1ccc2nc(C)cc(OCC(=O)Nc3ccc(Cl)cc3)c2c1 | 0.44 (≈ 0.157 µg/mL) | 1.73 | Non-toxic | Non-toxic | inactive | inactive | inactive | inactive | Non-toxic | –
COc1cccc(NC(=O)COc2cc(C)nc3ccc(OC)cc23)c1 | 0.88 (≈ 0.31 µg/mL) | – | Non-toxic | Non-toxic | inactive | inactive | inactive | inactive | – | –
COc1ccc2nc(C)cc(OCC(=O)Nc3ccc([N+](=O)[O-])cc3)c2c1 | 6.79 (≈ 2.49 µg/mL) | – | – | – | – | – | – | – | – | –
COc1ccc2nc(C)cc(OCC(=O)Nc3ccccc3)c2c1 | 0.48 (≈ 0.155 µg/mL) | – | Non-toxic | Non-toxic | inactive | inactive | inactive | inactive | – | –
COc1ccc2c(c1)c(=O)ccn2CC(=O)Nc1ccccc1OC | > 31 | – | – | – | – | – | – | – | – | –
COc1ccc2nc(C)cc(OCC(=O)Nc3cccc4ccccc34)c2c1 | 0.21 (≈ 0.0782 µg/mL) | – | – | – | – | – | – | – | – | –
COc1ccc2nc(C)cc(OCC(=O)NCc3ccccc3)c2c1 | 1.85 (≈ 0.622 µg/mL) | 1.71 | Non-toxic | Non-toxic | inactive | inactive | inactive | inactive | Non-toxic | –
COc1ccccc1NC(=O)COc1cc(C)nc2ccccc12 | > 29 | – | – | – | – | – | – | – | – | –
COc1ccc2nc(C)cc(OCC(=O)Nc3ccccc3C)c2c1 | 0.46 (≈ 0.155 µg/mL) | 2.09 | Non-toxic | Non-toxic | inactive | inactive | inactive | inactive | Non-toxic | –
COc1ccc2nc(C)cc(OCC(=O)Nc3ccc4c(c3)OCO4)c2c1 | 0.42 (≈ 0.154 µg/mL) | 1.77 | Non-toxic | Non-toxic | inactive | inactive | inactive | inactive | Non-toxic | –
COc1ccc2nc(C)cc(OCC(=O)Nc3cccc(C(F)(F)F)c3)c2c1 | 6.39 (≈ 2.49 µg/mL) | – | – | – | – | – | – | – | – | –
COc1ccc2nc(C)cc(OCC(=O)Nc3ccccc3[N+](=O)[O-])c2c1 | 6.79 (≈ 2.49 µg/mL) | – | – | – | – | – | – | – | – | –
COc1ccc2nc(C)cc(OCC(=O)Nc3ccccc3OC)c2c1 | 0.44 (≈ 0.155 µg/mL) | 1.61 | Non-toxic | Non-toxic | inactive | inactive | inactive | inactive | Non-toxic | MIC [9]: 0.7 µM (≈ 0.247 µg/mL)
CCc1cccc(C)c1NC(=O)COc1cc(C)nc2ccc(OC)cc12 | > 27 | – | – | – | – | – | – | – | – | –
CO[C@H]1/C=C/O[C@@]2(C)Oc3c(C)c(O)c4c(O)c(c(/C=N/N5CCN(C)CC5)c(O)c4c3C2=O)NC(=O)/C(C)=C\C=C\[C@H](C)[C@H](O)[C@@H](C)[C@@H](O)[C@@H](C)[C@H](OC(C)=O)[C@@H]1C [RIFAMPIN] | – | 1.58 | – | – | – | – | – | – | – | –
COc1ccc2nc(C)cc(OCC(=O)Nc3ccc4ccccc4c3)c2c1 | 0.05 (≈ 0.0186 µg/mL) | 1.93 | Toxic | Toxic | inactive | inactive | inactive | inactive | Non-toxic | Ratio [10]: 30; solubility thermodynamic at 24 h [3]: 30 µM (≈ 11.2 µg/mL); Stability (Liver): Unstable; Activity (Danio rerio [4]): Non-toxic; solubility thermodynamic at 24 h [5]: < 4.4 µM; IC50 [6]: < 10 µM; Activity (Danio rerio [7]): Non-toxic; Activity (Danio rerio [8]): Toxic; Activity (Danio rerio [11]): Toxic; Selectivity ratio [12]: > 100; Selectivity ratio [13]: > 100; Selectivity ratio [14]: > 100
COc1ccc2nc(C)cc(OCC(=O)Nc3ccc(N)cc3)c2c1 | 7.39 (≈ 2.49 µg/mL) | – | – | – | – | – | – | – | – | –
NNC(=O)c1ccncc1 [ISONIAZID] | 1.46 (≈ 0.2 µg/mL) | – | – | – | – | – | – | – | – | –
COc1ccc(NC(=O)COc2cc(C)nc3ccc(OC)cc23)cc1 | 0.44 (≈ 0.155 µg/mL) | – | Non-toxic | Non-toxic | inactive | inactive | inactive | inactive | – | –
